According to ChEMBL document CHEMBL1165909, “Analgesic, anti-pyretic and DNA cleavage studies of novel pyrimidine derivatives of coumarin moiety” (Eur J Med Chem, 2010):
The source made the active and inactive calls. The rule behind the calls is not given here.

Tests used:
Rattus norvegicus [1] = test: Antipyretic activity against brewer's yeast-induced hyperthermia in albino Wistar rat assessed as change in rectal temperature at 300 mg/kg, po after 1 hr (reference value: 33.78 +/- 0.18 degC); type: functional
Rattus norvegicus [2] = test: Antipyretic activity against brewer's yeast-induced hyperthermia in albino Wistar rat assessed as change in rectal temperature at 300 mg/kg, po after 3 hrs (reference value: 32.80 +/- 0.09 degC); type: functional
Rattus norvegicus [3] = test: Antipyretic activity against brewer's yeast-induced hyperthermia in albino Wistar rat assessed as change in rectal temperature at 300 mg/kg, po after 5 hrs (reference value: 34.36 +/- 0.14 degC); type: functional
Rattus norvegicus [4] = test: Antipyretic activity against brewer's yeast-induced hyperthermia in albino Wistar rat assessed as change in rectal temperature at 300 mg/kg, po after 6 hrs (reference value: 33.44 +/- 0.18 degC); type: functional
Rattus norvegicus [5] = test: Acute toxicity in albino Wistar rat assessed as mortality at up to 3 g/kg, po after 24 hrs; type: organism-based; details: in vivo, 3000 mg/kg
In short: (§1)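 Albino rats of either sex, groups of six, dosed from 100 up to 3000 mg kg^-1 body weight. Watched continuously for 8 h for signs such as altered motor activity, ataxia, tremors, convulsions, sedation and lacrimation. Killed at 24 h; stomach, intestine and liver inspected under magnifying lenses for ulcer-haemorrhagic spots.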

Rattus norvegicus [6] = test: Acute toxicity in albino Wistar rat assessed as sedation at up to 3 g/kg, po after 24 hrs; type: organism-based; details: in vivo, 3000 mg/kg; in short: as §1
Rattus norvegicus [7] = test: Acute toxicity in albino Wistar rat assessed as convulsion at up to 3 g/kg, po after 24 hrs; type: organism-based; details: in vivo, 3000 mg/kg; in short: as §1
Rattus norvegicus [8] = test: Acute toxicity in albino Wistar rat assessed as tremors at up to 3 g/kg, po after 24 hrs; type: organism-based; details: in vivo, 3000 mg/kg; in short: as §1
Rattus norvegicus [9] = test: Acute toxicity in albino Wistar rat assessed as ulceration at up to 3 g/kg, po after 24 hrs; type: organism-based; details: in vivo, 3000 mg/kg; in short: as §1
Rattus norvegicus [10] = test: Acute toxicity in albino Wistar rat assessed as haemorrhagic spots at up to 3 g/kg, po after 24 hrs; type: organism-based; details: in vivo, 3000 mg/kg; in short: as §1
Rattus norvegicus [11] = test: Acute toxicity in albino Wistar rat assessed as stomach ulcerhaemorrhagic spots at up to 3 g/kg, po after 24 hrs; type: organism-based; details: in vivo, 3000 mg/kg; in short: as §1
Rattus norvegicus [12] = test: Acute toxicity in albino Wistar rat assessed as intestine ulcerhaemorrhagic spots at up to 3 g/kg, po after 24 hrs; type: organism-based; details: in vivo, 3000 mg/kg; in short: as §1
Rattus norvegicus [13] = test: Analgesic activity in albino Wistar rat assessed as reaction time required for tail flicking at 25 mg/kg, po after 30 mins by tail-flick method (reference value: 3.97 +/- 0.287 sec); type: functional
Rattus norvegicus [14] = test: Analgesic activity in albino Wistar rat assessed as reaction time required for tail flicking at 25 mg/kg, po after 60 mins by tail-flick method (reference value: 4 +/- 0.360 sec); type: functional
Rattus norvegicus [15] = test: Analgesic activity in albino Wistar rat assessed as reaction time required for tail flicking at 25 mg/kg, po after 90 mins by tail-flick method (reference value: 3.87 +/- 0.355 sec); type: functional
Rattus norvegicus [16] = test: Antipyretic activity against brewer's yeast-induced hyperthermia in albino Wistar rat assessed as change in rectal temperature at 100 mg/kg, po after 1 hr (reference value: 33.78 +/- 0.18 degC); type: functional
Rattus norvegicus [17] = test: Antipyretic activity against brewer's yeast-induced hyperthermia in albino Wistar rat assessed as change in rectal temperature at 100 mg/kg, po after 3 hrs (reference value: 32.80 +/- 0.09 degC); type: functional
Rattus norvegicus [18] = test: Antipyretic activity against brewer's yeast-induced hyperthermia in albino Wistar rat assessed as change in rectal temperature at 100 mg/kg, po after 5 hrs (reference value: 34.36 +/- 0.14 degC); type: functional
Rattus norvegicus [19] = test: Antipyretic activity against brewer's yeast-induced hyperthermia in albino Wistar rat assessed as change in rectal temperature at 100 mg/kg, po after 6 hrs (reference value: 33.44 +/- 0.18 degC); type: functional
Nucleic Acid = test: Induction of Escherichia coli DNA cleavage at 25 mg after 24 hrs by agarose gel electrophoresis method; type: nucleic-acid assay
In short: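 E. coli grown in nutrient broth 24 h at 37 °C. Genomic DNA isolated by SDS lysis, phenol (55 °C, 10 min), chloroform:isoamyl alcohol extraction and ethanol precipitation, dissolved in TAE. Compounds at 1 mg/ml in DMF added to DNA, incubated 2 h at 37 °C. Run on agarose gel at 50 V about 30 min, stained with ethidium bromide, bands compared with DNA marker.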

With CC(=O)Oc1ccccc1C(=O)O [ASPIRIN] the T (Rattus norvegicus [1]) was 32.82 °C, the T (Rattus norvegicus [2]) was 32 °C and the T (Rattus norvegicus [3]) was 32.3 °C. It also gave a T (Rattus norvegicus [4]) of 32.38 °C.

For O=c1cc(COc2ccc(-c3cc(-c4ccccc4)nc(O)n3)cc2)c2ccc3ccccc3c2o1, the Activity (Rattus norvegicus [5]) was “Non-toxic”, the Activity (Rattus norvegicus [6]) was “Non-toxic” and the Activity (Rattus norvegicus [7]) was “Non-toxic”. For the same molecule, the Activity (Rattus norvegicus [8]) was “Non-toxic”, the Activity (Rattus norvegicus [9]) was “Non-toxic” and the Activity (Rattus norvegicus [10]) was “Non-toxic”. For the same molecule, the Activity (Rattus norvegicus [11]) was “Non-toxic”, the Activity (Rattus norvegicus [12]) was “Non-toxic” and the Time (Rattus norvegicus [13]) was 4.75 s. For the same molecule, the Time (Rattus norvegicus [14]) was 6.25 s, the Time (Rattus norvegicus [15]) was 7.25 s and the T (Rattus norvegicus [16]) was 32.25 °C. The T (Rattus norvegicus [17]) was 32.68 °C, the T (Rattus norvegicus [18]) was 33.44 °C and the T (Rattus norvegicus [19]) was 32.74 °C. The Activity (Nucleic Acid) was “Active”.
